For orientation: IC50 means the point on the concentration scale where inhibition reaches its midpoint. The term CC50 denotes the concentration at which the toxic effect on the cells reaches its halfway point.

The values that follow come from ChEMBL document CHEMBL1158460, “Heterobiaryl human immunodeficiency virus entry inhibitors” (J Med Chem, 2009).

For data set [1], the system named is Human immunodeficiency virus 1. Description: Antiviral activity against HIV1 expressed in 293T cells assessed as protection against viral M33 envelope infection in human U87 cells coexpressing CD4, CCR5 receptors after 72 hrs by luciferase reporter gene pseudoviral assay. It is filed as functional, organism-based. To be noted: Human immunodeficiency virus 1, HEK-293T. The gist of the method:
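Pseudovirions carry an R5-using envelope cloned from a primary virus isolate. Anti-HIV-1 activity was taken as the 50% inhibitory dose against these pseudovirions.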

A short description of data set [2]: Inhibition of HIV1 3B recombinant gp120/sCD4 binding interaction by ELISA. The gist of the method:
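Competitive ELISA of soluble CD4 binding to gp120 from HIV IIIB. Bound CD4 was detected with an anti-CD4 monoclonal antibody, then a peroxidase-labelled anti-mouse antibody. The read-out was the 50% inhibitory dose.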
A general note: ELISA stands for enzyme-linked immunosorbent assay.

A short description of data set [3]: Cytotoxicity against human U87 cells coexpressing CD4, CxCR4 receptors after 72 hrs. It is filed as cell-based, U-87MG ATCC. The conditions noted are these: U87 cells coexpressing CD4 and CXCR4 receptors.
Data set [4] concerns Human immunodeficiency virus. Description: Antiviral activity against HIV isolate 584.000 017 by replication assay. It is filed as functional, organism-based. To be noted: Human immunodeficiency virus 1, isolate 584.000 017.
Data set [5] has as its system Human immunodeficiency virus. Nature of the data set: Antiviral activity against HIV isolate 584.000 030 by replication assay. The class given is functional, organism-based. The conditions noted are these: Human immunodeficiency virus 1, isolate 584.000 030.
Data set [6] deals with Human immunodeficiency virus. Description: Antiviral activity against HIV isolate 584.000 031 by replication assay. The class given is functional, organism-based. To be noted: Human immunodeficiency virus 1, isolate 584.000 031.
In data set [7] the test system is Human immunodeficiency virus. Description: Antiviral activity against HIV isolate 584.000 054 by replication assay. The class given is functional, organism-based. To be noted: Human immunodeficiency virus 1, isolate 584.000 054.
Data set [8] deals with Human immunodeficiency virus. Description: Antiviral activity against HIV isolate 584.000 060 by replication assay. It is filed as functional, organism-based. The conditions noted are these: Human immunodeficiency virus 1, isolate 584.000 060.
Data set [9] relates to Human immunodeficiency virus. Nature of the data set: Antiviral activity against HIV isolate 584.000 063 by replication assay. It is filed as functional, organism-based. The conditions noted are these: Human immunodeficiency virus 1, isolate 584.000 063.
Data set [10] relates to Human immunodeficiency virus. Nature of the data set: Antiviral activity against HIV isolate 584.000 066 by replication assay. It is filed as functional, organism-based. The conditions noted are these: Human immunodeficiency virus 1, isolate 584.000 066.
The subject of data set [11] is Human immunodeficiency virus. Nature of the data set: Antiviral activity against HIV isolate 584.000.098 by replication assay. It is filed as functional, organism-based. The conditions noted are these: Human immunodeficiency virus 1, isolate 584.000.098.
In data set [12] the test system is Human immunodeficiency virus. Description: Antiviral activity against HIV isolate 584.000 220 by replication assay. The class given is functional, organism-based. The conditions noted are these: Human immunodeficiency virus 1, isolate 584.000 220.
The test system of data set [13] is Human immunodeficiency virus. Nature of the data set: Antiviral activity against HIV isolate 584.000 227 by replication assay. The class given is functional, organism-based. The conditions noted are these: Human immunodeficiency virus 1, isolate 584.000 227.
Data set [14] deals with Human immunodeficiency virus. Description: Antiviral activity against HIV isolate 589.000 033 by replication assay. To be noted: Human immunodeficiency virus 1, isolate 589.000 033. The class given is functional, organism-based.
The subject of data set [15] is Human immunodeficiency virus. Nature of the data set: Antiviral activity against HIV isolate 584.000 058 by replication assay. It is filed as functional, organism-based. The conditions noted are these: Human immunodeficiency virus 1, isolate 584.000 058.

Molecules are shown by their SMILES.

With `COc1ncc(OC)c2c(C(=O)C(=O)N3CCN(C(=O)c4ccccc4)CC3)c[nH]c12`, the concentration for half-maximal inhibition (IC50) was 26 nM in data set [1]; 2400 nM in data set [2]; above 10000 nM in data set [4]; 30 nM in data set [5]; 240 nM in data set [6]; 7130 nM in data set [7]. Besides, the IC50 in data set [8] turned out to be 14 nM; in data set [9], 17 nM; in data set [10] it was 11 nM; in [11] it was 425 nM; in [12], 4 nM; in data set [13], 22 nM. For the same compound, the figures for the IC50 in data set [14] and in [15] were 34 nM and 60 nM, respectively. Moreover, the CC50 at 72 h in [3] was above 40000 nM.
Consider `COc1cc(-c2cc(C)no2)ccc1C(=O)C(=O)N1CCN(C(=O)c2ccccc2)C[C@H]1C`, for which the IC50 was below 5 nM in data set [1]; 230 nM in data set [2]; above 10000 nM in data set [4]; 13 nM in data set [5]; 8980 nM in [6]; 3510 nM in data set [7]. The IC50 in data set [8] was determined as 17 nM; in data set [9], 25 nM; in data set [10], 273 nM; in [11], 301 nM; in data set [12], 3 nM; in [13], 1820 nM. Also, the IC50 came to 11 nM in data set [14] and 22 nM in data set [15]. This compound returned a CC50 at 72 h in [3] above 40000 nM.
